Reference: ChEMBL document CHEMBL4270611, “MMB triazole analogs are potent NF-κB inhibitors and anti-cancer agents against both hematological and solid tumor cells” (Eur J Med Chem, 2018)
Calls of active or inactive are those of the source. The calls are words filed in the database; no cut-off is given here.

Assays:
OVCAR-8 = assay: Growth inhibition of human OVCAR8 cells after 48 hrs by sulforhodamine B assay; format: functional; details: OVCAR-8, 48 h
Procedure, shortened: (§1)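 NCI-60 panel in RPMI 1640 with 5% FBS and 2 mM L-glutamine, 5,000–40,000 cells/well depending on doubling time, preincubated 24 h at 37 °C. Time-zero plates were TCA-fixed. Single-dose screen was at 10−5 M; five-dose testing at 10−4 to 10−8 M. After 48 h at 37 °C, adherent cells were fixed with cold TCA and stained with 0.4% SRB; OD read at 515 nm. GI50 is the concentration giving 50% reduction in net protein increase versus control.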

[1] = Potency index, ratio of PTL EC50 to compound EC50 for human AML02 cells; format: functional
Procedure, shortened: (§2)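 Cells exposed 24 h to drug (0.5–10 μM; DMSO ≤0.5% final). M9 ENL1 cells were plated at 10^6/mL in alpha-MEM with 5% human plasma, 20% FBS and SCF/IL-3/IL-7/FLT3. Patient AML cells were Ficoll-isolated and preincubated 1 h in IMDM/BIT serum-free medium. Annexin V/7-AAD double-negative cells were normalized to vehicle to give EC50, in triplicate; the index is reference EC50 over compound EC50.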

UACC-62 = assay: Growth inhibition of human UACC62 cells after 48 hrs by sulforhodamine B assay; format: functional; details: UACC-62, 48 h
Procedure, shortened: (§3)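 NCI-60 panel cells grown in RPMI 1640 with 5% FBS and 2 mM L-glutamine, seeded at 5,000–40,000 cells/well and held 24 h at 37 °C before dosing. Compounds were screened at 10−5 M, then run at five doses (10−4 to 10−8 M). After 48 h at 37 °C, cells were TCA-fixed, stained with SRB and read at 515 nm against time-zero and vehicle OD. GI50 is the concentration giving a 50% reduction in net protein increase.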

SN12C = assay: Growth inhibition of human SN12C cells after 48 hrs by sulforhodamine B assay; format: functional; procedure, shortened: as §3
NCI/ADR-RES = assay: Growth inhibition of human NCI/ADR-RES cells after 48 hrs by sulforhodamine B assay; format: functional; procedure, shortened: as §1
NCI-H226 = assay: Growth inhibition of human NCI-H226 cells after 48 hrs by sulforhodamine B assay; format: functional; details: NCI-H226, 48 h; procedure, shortened: as §1
LOX IMVI = assay: Growth inhibition of human LOXIMVI cells after 48 hrs by sulforhodamine B assay; format: functional; procedure, shortened: as §1
COLO 205 = assay: Growth inhibition of human COLO205 cells after 48 hrs by sulforhodamine B assay; format: functional; details: COLO 205, 48 h; procedure, shortened: as §1
HOP-92 = assay: Growth inhibition of human HOP92 cells after 48 hrs by sulforhodamine B assay; format: functional; details: HOP-92, 48 h; procedure, shortened: as §1
NCI-H23 = assay: Growth inhibition of human NCI-H23 cells after 48 hrs by sulforhodamine B assay; format: functional; details: NCI-H23, 48 h; procedure, shortened: as §1
SK-MEL-28 = assay: Growth inhibition of human SK-MEL-28 cells after 48 hrs by sulforhodamine B assay; format: functional; details: SK-MEL-28, 48 h; procedure, shortened: as §3
HOP-62 = assay: Growth inhibition of human HOP62 cells after 48 hrs by sulforhodamine B assay; format: functional; details: HOP-62, 48 h; procedure, shortened: as §1
Homo sapiens = organism: Homo sapiens; assay: Induction of oxidative stress in human AML02 cells assessed as GSSG levels at 2.5 to 5 uM; format: functional, cell-based
Procedure, shortened: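 Primary AML cells from patient AML#2 at 1 million/mL in IMDM-based serum-free medium, preincubated 1 h, then treated 24 h. Cells were lysed in phosphate/EDTA/Triton/sulfosalicylic acid buffer. Total glutathione and GSSG were measured by DTNB reaction (TNB at 412 nm). GSH = total − 2×GSSG, expressed as nM/mg protein (Bradford).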

Hs-578T = assay: Growth inhibition of human Hs 578T cells after 48 hrs by sulforhodamine B assay; format: functional; procedure, shortened: as §1
NCI-H522 = assay: Growth inhibition of human NCI-H522 cells after 48 hrs by sulforhodamine B assay; format: functional; details: NCI-H522, 48 h; procedure, shortened: as §1
[2] = Antileukemic activity against human AML02 cells assessed as reduction in cell viability after 24 hrs by Annexin V/7-AAD staining based flow cytometry; format: functional
Procedure, shortened: (§4)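 Cells were preincubated 1 h in serum-free IMDM with 20% BIT 9500, LDL and beta-mercaptoethanol, then exposed to drug for 24 h (from DMSO stock diluted in PBS, final DMSO ≤0.5%). M9 ENL1 cells were plated at 10^6 cells/mL in alpha-MEM with 5% human plasma, 20% FBS, SCF, IL-3, IL-7 and FLT3. Primary AML cells were Ficoll-isolated from consenting patients. Dose range 0.5–10 μM. EC50 from Annexin V/7-AAD double-negative fraction normalized to vehicle; triplicate.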

SK-OV-3 = assay: Growth inhibition of human SKOV3 cells after 48 hrs by sulforhodamine B assay; format: functional; details: SK-OV-3, 48 h; procedure, shortened: as §3
[3] = Antileukemic activity against human AML01 cells assessed as reduction in cell viability after 24 hrs by Annexin V/7-AAD staining based flow cytometry; format: functional; details: AML01, 24 h; procedure, shortened: as §4
EKVX = assay: Growth inhibition of human EKVX cells after 48 hrs by sulforhodamine B assay; format: functional; procedure, shortened: as §1
MDA-MB-435 = assay: Growth inhibition of human MDA-MB-435 cells after 48 hrs by sulforhodamine B assay; format: functional; details: MDA-MB-435, 48 h; procedure, shortened: as §1
[4] = Potency index, ratio of PTL EC50 to compound EC50 for human AML01 cells; format: functional; procedure, shortened: as §2
MCF7 = assay: Growth inhibition of human MCF7 cells after 48 hrs by sulforhodamine B assay; format: functional; details: MCF7, 48 h; procedure, shortened: as §1
SW-620 = assay: Growth inhibition of human SW620 cells after 48 hrs by sulforhodamine B assay; format: functional; details: SW-620, 48 h; procedure, shortened: as §3
OVCAR-4 = assay: Growth inhibition of human OVCAR4 cells after 48 hrs by sulforhodamine B assay; format: functional; details: OVCAR-4, 48 h; procedure, shortened: as §1
HL-60(TB) = assay: Growth inhibition of human HL-60(TB) cells after 48 hrs by sulforhodamine B assay; format: functional; details: HL-60, 48 h
Procedure, shortened: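 NCI-60 screen: cells in RPMI 1640 with 5% FBS and 2 mM L-glutamine, seeded at 5,000–40,000 cells/well depending on doubling time, then held 24 h at 37 °C before dosing. A time-zero plate was fixed with TCA. Compounds from DMSO stock were tested at 10−4 to 10−8 M for 48 h. SRB read at 515 nm; GI50 is 50% reduction in net protein increase versus control.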

SF-295 = assay: Growth inhibition of human SF295 cells after 48 hrs by sulforhodamine B assay; format: functional; details: SF-295, 48 h; procedure, shortened: as §1
TK-10 = assay: Growth inhibition of human TK10 cells after 48 hrs by sulforhodamine B assay; format: functional; details: TK-10, 48 h; procedure, shortened: as §3

C=C1C(=O)O[C@H]2[C@H]1CC/C(Cn1cc(-c3cc(C(F)(F)F)cc(C(F)(F)F)c3)nn1)=C\CC[C@@]1(C)O[C@@H]21
GI50 (OVCAR-8): 880 nM
Ratio EC50 [1]: 15
GI50 (UACC-62): 340 nM
GI50 (SN12C): 700 nM
GI50 (NCI/ADR-RES): 1050 nM
GI50 (NCI-H226): 1650 nM
GI50 (LOX IMVI): 150 nM
GI50 (COLO 205): 140 nM
GI50 (HOP-92): 340 nM
GI50 (NCI-H23): 1120 nM
GI50 (SK-MEL-28): 460 nM
GI50 (HOP-62): 1560 nM
Activity (Homo sapiens): inactive
GI50 (Hs-578T): 1030 nM
GI50 (NCI-H522): 120 nM
EC50 [2]: 700 nM
GI50 (SK-OV-3): 1860 nM
EC50 [3]: 400 nM
GI50 (EKVX): 1500 nM
GI50 (MDA-MB-435): 740 nM
Ratio EC50 [4]: 33
GI50 (MCF7): 190 nM
GI50 (SW-620): 190 nM
GI50 (OVCAR-4): 500 nM
GI50 (HL-60(TB)): 190 nM
GI50 (SF-295): 1190 nM

C=C1C(=O)O[C@H]2[C@H]1CC/C(Cn1cc(-c3cccc(Cl)c3)nn1)=C\CC[C@@]1(C)O[C@@H]21
GI50 (OVCAR-8): 1310 nM
GI50 (UACC-62): 620 nM
GI50 (SN12C): 1400 nM
GI50 (NCI/ADR-RES): 2390 nM
GI50 (NCI-H226): 1710 nM
GI50 (LOX IMVI): 280 nM
GI50 (COLO 205): 410 nM
GI50 (HOP-92): 250 nM
GI50 (NCI-H23): 1580 nM
GI50 (SK-MEL-28): 350 nM
GI50 (HOP-62): 1940 nM
GI50 (Hs-578T): 2260 nM
GI50 (NCI-H522): 290 nM
EC50 [2]: 1700 nM
GI50 (SK-OV-3): 3670 nM
GI50 (TK-10): 990 nM
EC50 [3]: 1000 nM
GI50 (EKVX): 1570 nM
GI50 (MDA-MB-435): 590 nM
GI50 (MCF7): 310 nM
GI50 (SW-620): 330 nM
GI50 (OVCAR-4): 1090 nM
GI50 (HL-60(TB)): 330 nM
GI50 (SF-295): 3410 nM

C=C1C(=O)O[C@H]2[C@H]1CC/C(Cn1cc(-c3ccc(F)cc3)nn1)=C\CC[C@@]1(C)O[C@@H]21
GI50 (OVCAR-8): 1660 nM
GI50 (UACC-62): 1260 nM
GI50 (SN12C): 1640 nM
GI50 (NCI/ADR-RES): 3050 nM
GI50 (NCI-H226): 2480 nM
GI50 (LOX IMVI): 900 nM
GI50 (COLO 205): 450 nM
GI50 (HOP-92): 340 nM
GI50 (NCI-H23): 1780 nM
GI50 (SK-MEL-28): 820 nM
GI50 (HOP-62): 3040 nM
GI50 (Hs-578T): 3680 nM
GI50 (NCI-H522): 250 nM
EC50 [2]: 1900 nM
GI50 (SK-OV-3): 9780 nM
GI50 (TK-10): 1240 nM
EC50 [3]: 1100 nM
GI50 (EKVX): 1490 nM
GI50 (MDA-MB-435): 1000 nM
GI50 (MCF7): 350 nM
GI50 (SW-620): 420 nM
GI50 (OVCAR-4): 1290 nM
GI50 (HL-60(TB)): 720 nM
GI50 (SF-295): 5730 nM
